Laboratory results from ChEMBL document CHEMBL4406803, “A- and D-Ring Structural Modifications of an Androsterone Derivative Inhibiting 17β-Hydroxysteroid Dehydrogenase Type 3: Chemical Synthesis and Structure-Activity Relationships” (J Med Chem, 2019).
Activity calls are given as the source filed them. The calls are words filed in the database; no cut-off is given here.

Assays:
[1] = molecular target: T1, 17-beta-hydroxysteroid dehydrogenase type 3 (Homo sapiens, UniProt P37058); assay: Inhibition of 17beta-HSD3 (unknown origin) expressed in human LNCAP cells assessed as reduction in [14C]-testosterone formation from [14C]-4-androstene-3,17-dione measured after 1 hr; format: cell-based
T1 sequence (P37058 whole entry): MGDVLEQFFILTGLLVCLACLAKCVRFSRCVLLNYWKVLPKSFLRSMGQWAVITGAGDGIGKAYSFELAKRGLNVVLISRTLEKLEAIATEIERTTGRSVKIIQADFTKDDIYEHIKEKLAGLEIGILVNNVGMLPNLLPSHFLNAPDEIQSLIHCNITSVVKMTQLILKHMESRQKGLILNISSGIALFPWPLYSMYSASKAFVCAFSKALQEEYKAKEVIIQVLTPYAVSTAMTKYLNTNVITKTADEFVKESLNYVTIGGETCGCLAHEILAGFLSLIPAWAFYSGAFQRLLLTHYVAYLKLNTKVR
Summary of the method: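 Transfected LNCaP[17β-HSD3] cells were incubated 1 h with 15 nM [14C]-4-androstenedione and inhibitor at seven concentrations (0.001–5.0 µM; 0.05% DMSO). [14C]-T formation was measured by TLC and radioimaging. IC50 was obtained by curve fitting, averaging two independent experiments in triplicate.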

[2] = system: PC-3; assay: Antiproliferative activity against AR-deficient human PC3 cells assessed as reduction in cell proliferation at 1 uM measured after 3 days by MTS assay relative to control; format: functional; set-up: scale not given: the % may be the effect or the level left
Summary of the method: (§1)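 Androgen-independent PC-3 cells were plated at 3,000 per well in triplicate in RPMI-1640 with 10% FBS. Compounds were added at 0.1, 0.5 and 1.0 µM from DMSO stock, with 0.05% DMSO in controls, and incubated 3 days. Growth was read by MTS (4 h, 490 nm) and expressed as % of non-treated control (100%).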

[3] = molecular target: T2, 17-beta-hydroxysteroid dehydrogenase type 3 (Rattus norvegicus, UniProt O54939); assay: Inhibition of 17beta-HSD3 in Sprague-Dawley rat testes microsomal fraction assessed as reduction in [14C]-testosterone formation from [14C]-4-androstene-3,17-dione measured after 2 hrs; set-up: species or system Testis
T2 sequence (O54939 whole entry): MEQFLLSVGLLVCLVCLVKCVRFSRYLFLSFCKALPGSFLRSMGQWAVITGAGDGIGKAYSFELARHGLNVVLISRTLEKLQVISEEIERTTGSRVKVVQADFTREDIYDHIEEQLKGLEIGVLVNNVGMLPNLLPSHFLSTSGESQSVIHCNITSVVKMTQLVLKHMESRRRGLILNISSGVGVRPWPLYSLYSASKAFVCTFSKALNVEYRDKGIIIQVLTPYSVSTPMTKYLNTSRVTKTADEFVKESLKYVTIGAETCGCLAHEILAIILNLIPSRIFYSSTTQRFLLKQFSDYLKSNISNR
Summary of the method: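 The enzyme source was a microsomal fraction from Sprague-Dawley rat testes, prepared by homogenization in phosphate/sucrose/EDTA buffer (pH 7.5) and centrifugation at 100,000 g. The assay ran 2 h at 37 °C in 50 mM sodium phosphate (pH 7.4, 20% glycerol, 1 mM EDTA) with NADPH cofactor and [14C]-4-androstenedione. [14C]-T formation was measured at six inhibitor concentrations in triplicate, and IC50 was fitted from the curves.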

[4] = system: LAPC4; assay: Antiproliferative activity against human LAPC4 cells expressing androgen receptor assessed as inhibition of cell proliferation at 0.5 uM supplemented with fresh medium containing compounds every 3 days for 7 days by MTS assay relative to control; format: functional
Summary of the method: (§2)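 Androgen-dependent LAPC-4 cells were seeded at 5,000 per well in IMDM with 5% dextran-coated charcoal-treated FBS and pre-incubated 24 h at 37 °C, 5% CO2. Compounds were added from DMSO stock at 0.1, 0.5 and 1.0 µM, with 0.05% DMSO in controls. Incubation lasted 7 days, with a medium change at day 3. Growth was read by MTS (4 h, 490 nm) as % of untreated control (100%), in triplicate.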

[5] = system: PC-3; assay: Antiproliferative activity against AR-deficient human PC3 cells assessed as reduction in cell proliferation at 0.1 uM measured after 3 days by MTS assay relative to control; format: functional; set-up: scale not given: the % may be the effect or the level left; summary of the method: as §1
[6] = system: LAPC4; assay: Antiproliferative activity against human LAPC4 cells expressing androgen receptor assessed as inhibition of cell proliferation at 0.1 uM supplemented with fresh medium containing compounds every 3 days for 7 days by MTS assay relative to control; format: functional; summary of the method: as §2
[7] = Plasma concentration in mouse at 25 mg/kg, sc administered as single dose measured after 3 hrs by LC-MS/MS analysis; format: ADME, organism-based
Summary of the method: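 Female mice were fasted 8 h, then given a single 25 mg/kg subcutaneous dose in 0.1 mL of 0.4% aqueous methylcellulose with 8% DMSO. At 3 h, blood was taken by cardiac puncture into K-EDTA tubes (3 mice per group). Plasma was extracted and analysed by LC-MS/MS against a plasma calibration curve.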

[8] = system: LAPC4; assay: Antiproliferative activity against human LAPC4 cells expressing androgen receptor assessed as inhibition of cell proliferation at 1 uM supplemented with fresh medium containing compounds every 3 days for 7 days by MTS assay relative to control; format: functional; summary of the method: as §2
[9] = system: PC-3; assay: Antiproliferative activity against AR-deficient human PC3 cells assessed as reduction in cell proliferation at 0.5 uM measured after 3 days by MTS assay relative to control; format: functional; set-up: scale not given: the % may be the effect or the level left; summary of the method: as §1
[10] = molecular target: T3, 17-beta-hydroxysteroid dehydrogenase type 3 (Homo sapiens) (UniProt P37058); assay: Inhibition of 17beta-HSD3 (unknown origin) expressed in human LNCAP cells assessed as reduction in [14C]-testosterone formation from [14C]-4-androstene-3,17-dione at 1 uM measured after 1 hr relative to control; format: cell-based
T3 sequence (whole entry): T1 sequence (P37058 whole entry)
Summary of the method: (§3)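 LNCaP cells stably transfected with 17β-HSD3 were plated at 10,000 per well in hygromycin-free medium and grown 2 days. They were then given 15 nM [14C]-4-androstenedione plus inhibitor at 0.1, 0.5 or 1.0 µM (0.05% DMSO final) for 1 h. Steroids were ether-extracted, separated by TLC and quantified by radioimaging. Results are % inhibition of conversion to T.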

[11] = molecular target: T3, 17-beta-hydroxysteroid dehydrogenase type 3 (Homo sapiens); assay: Inhibition of 17beta-HSD3 (unknown origin) expressed in human LNCAP cells assessed as reduction in [14C]-testosterone formation from [14C]-4-androstene-3,17-dione at 0.5 uM measured after 1 hr relative to control; format: cell-based; summary of the method: as §3
[12] = system: T47D; assay: Estrogenic activity in human T47D cells assessed as stimulation of cell proliferation at 1 to 5 uM; format: ADME, cell-based
[13] = molecular target: T3, 17-beta-hydroxysteroid dehydrogenase type 3 (Homo sapiens); assay: Inhibition of 17beta-HSD3 (unknown origin) expressed in human LNCAP cells assessed as reduction in [14C]-testosterone formation from [14C]-4-androstene-3,17-dione at 0.1 uM measured after 1 hr relative to control; format: cell-based; summary of the method: as §3
[14] = system: T47D; assay: Antiproliferative activity against human T47D cells assessed as reduction in cell proliferation at 1 to 5 uM; format: functional, cell-based
[15] = system: LAPC4; assay: Antiproliferative activity against human LAPC4 cells expressing androgen receptor assessed as inhibition of cell proliferation supplemented with fresh medium containing compounds every 3 days for 7 days by MTS assay; format: functional, cell-based; summary of the method: as §2
[16] = Stability of the compound in human liver S9 fraction at 10 uM measured after 1 hr by NADPH by HPLC-MS analysis; format: ADME, subcellular; settings: s9, 1 h
Summary of the method: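 Substrate (10 µM) was incubated 1 h at 37 °C with 40 µg human liver S9 fraction in 50 mM Tris with 10 mM MgCl2, with or without 10 mM NADPH. The reaction was stopped with MeOH. Remaining parent was measured by HPLC-MS (UV 190 nm) as the AUC ratio with/without NADPH ×100. Values are the mean ± SD of four independent experiments.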

[17] = system: LAPC4; assay: Antiproliferative activity against human LAPC4 cells expressing androgen receptor assessed as inhibition of cell proliferation at 0.5 uM measured after 3 days by MTS assay relative to control; format: functional; settings: LAPC4, 72 h
[18] = system: LAPC4; assay: Antiproliferative activity against human LAPC4 cells expressing androgen receptor assessed as inhibition of cell proliferation at 0.1 uM measured after 3 days by MTS assay relative to control; format: functional; settings: LAPC4, 72 h
[19] = system: LAPC4; assay: Antiproliferative activity against human LAPC4 cells expressing androgen receptor assessed as inhibition of cell proliferation at 1 uM measured after 3 days by MTS assay relative to control; format: functional; settings: LAPC4, 72 h

CC1CN(S(=O)(=O)c2ccccc2C(F)(F)F)C(C)CN1CC(O)c1ccc2c(c1)CC[C@@H]1[C@@H]2CC[C@]2(C)C(=O)CC[C@@H]12 (single isomer, unassigned; diastereomer B)
IC50 [1]: 0.02 µM | Activity [2]: 5% | IC50 [3]: 0.06 µM | inhibition (INH) [4]: 32% | Activity [5]: 8% | inhibition (INH) [6]: -3% | concentration at 3 h [7]: 48.7 ng/mL | inhibition (INH) [8]: 44% | Activity [9]: 6%

CC1CN(S(=O)(=O)c2ccccc2C(F)(F)F)C(C)CN1Cc1cc2c(cc1O)CC[C@@H]1[C@@H]2CC[C@]2(C)C(=O)CC[C@@H]12 (stereo not given in full)
IC50 [1]: 0.17 µM | inhibition [10]: 84% | inhibition [11]: 76% | Activity [2]: 7% | IC50 [3]: 0.12 µM | inhibition (INH) [4]: 7% | Activity [5]: 4% | inhibition (INH) [6]: 0% | concentration at 3 h [7]: 89.3 ng/mL | inhibition (INH) [8]: 6% | Activity [12]: Non-Toxic | Activity [9]: 5% | inhibition [13]: 50% | Activity [14]: inactive

CC1CN(S(=O)(=O)c2ccccc2C(F)(F)F)C(C)CN1C(=O)c1ccc2c(c1)CC[C@@H]1[C@@H]2CC[C@]2(C)C(=O)CC[C@@H]12 (stereo not given in full)
IC50 [1]: 0.1 µM | inhibition [15]: Dose-dependent effect | inhibition [10]: 90% | inhibition [11]: 78% | Activity [2]: 6% | IC50 [3]: 0.11 µM | inhibition (INH) [4]: 54% | Activity [5]: 7% | inhibition (INH) [6]: 40% | concentration at 3 h [7]: 108 ng/mL | inhibition (INH) [8]: 63% | Activity [9]: 0% | inhibition [13]: 45% | Stability [16]: Stable

CC1CN(S(=O)(=O)c2ccccc2C(F)(F)F)C(C)CN1CCc1ccc2c(c1)CC[C@@H]1[C@@H]2CC[C@]2(C)C(=O)CC[C@@H]12 (stereo not given in full)
IC50 [1]: 0.13 µM | inhibition [15]: Dose-dependent effect | inhibition [10]: 70% | inhibition [11]: 60% | Activity [2]: 1% | IC50 [3]: 0.1 µM | inhibition (INH) [4]: 80% | Activity [5]: 1% | inhibition (INH) [6]: 48% | concentration at 3 h [7]: 51.6 ng/mL | inhibition (INH) [8]: 79% | Activity [12]: Non-Toxic | Activity [9]: 5% | inhibition [13]: 38% | Activity [14]: inactive

CC1CN(S(=O)(=O)c2ccccc2C(F)(F)F)C(C)CN1C[C@@]1(O)CC[C@@]2(C)[C@@H](CC[C@@H]3[C@@H]2CC[C@]2(C)C(=O)CC[C@@H]32)C1 (stereo not given in full)
IC50 [1]: 0.09 µM | inhibition [15]: Dose-dependent effect | inhibition [10]: 100% | inhibition [11]: 96% | Activity [2]: 11% | IC50 [3]: 0.08 µM | inhibition (INH) [4]: 52% | Activity [5]: 9% | inhibition (INH) [6]: 4% | concentration at 3 h [7]: 27.7 ng/mL | inhibition (INH) [8]: 67% | Activity [9]: 6% | inhibition [13]: 60% | Stability [16]: Unstable

C#C[C@]1(O)CC[C@H]2[C@@H]3CCc4cc(OC)c(N5CCN(C(=O)[C@@H]6CCCN6C(=O)c6ccc7ccccc7n6)CC5)cc4[C@H]3CC[C@@]21C
inhibition at 0.5 µM [17]: 62% | Activity [2]: 39% | inhibition at 0.1 µM [18]: 19% | Activity [5]: 3% | Activity [9]: 20% | inhibition at 1 µM [19]: 69%

CC1CN(S(=O)(=O)c2ccccc2C(F)(F)F)C(C)CN1C[C@@]1(O)CC[C@@]2(C)[C@@H](CC[C@@H]3[C@@H]2CC[C@]2(C)/C(=N/O)CC[C@@H]32)C1 (stereo not given in full)
IC50 [1]: 0.22 µM | inhibition [15]: Dose-dependent effect | inhibition [10]: 90% | inhibition [11]: 80% | Activity [2]: 4% | inhibition (INH) [4]: 41% | Activity [5]: 10% | inhibition (INH) [6]: -8% | concentration at 3 h [7]: 94.7 ng/mL | inhibition (INH) [8]: 56% | Activity [9]: 6% | inhibition [13]: 40% | Stability [16]: Stable
